Calls of active or inactive are those of the source. The calls are words filed in the database; no cut-off is given here.
Legend:
Carbonic anhydrase 9 [1] = molecular target: T1, Carbonic anhydrase 9 (Homo sapiens, UniProt Q16790)
[2] = Cytotoxicity against CA9-deficient chinese hamster PS120 cells assessed as cell viability at 100 uM and pH 7.5 after 24 hrs by giemsa staining; format: cell-based, Cricetulus griseus; settings: ps120, pH 7.5, 24 h
Summary of the method: (§1)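 PS120-pev fibroblasts (CCL39-derived, no CA IX) attached, then held 24 h in HCO3−-free DMEM with 30 mM HEPES at pHo 7.5, 10% dialyzed serum, 0.1 mM hypoxanthine and 0.1 mM uridine triphosphate, in CO2/HCO3−-free atmosphere, with compound or DMSO. Then returned to regular medium under 5% CO2 for 7 days; Giemsa staining; scored viable or not viable.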

[3] = Cytotoxicity against CA9-deficient chinese hamster PS120 cells assessed as cell viability at 300 uM and pH 7.5 after 24 hrs by giemsa staining; format: cell-based, Cricetulus griseus; settings: ps120, pH 7.5, 24 h
Summary of the method: as §1

[4] = Cytotoxicity against CA9-deficient chinese hamster PS120 cells assessed as cell viability at 30 uM and pH 7.5 after 24 hrs by giemsa staining; format: cell-based, Cricetulus griseus; settings: ps120, pH 7.5, 24 h
Summary of the method: as §1

[5] = Cytotoxicity against CA9-deficient chinese hamster PS120 cells assessed as cell viability at 60 uM and pH 7.5 after 24 hrs by giemsa staining; format: cell-based, Cricetulus griseus; settings: ps120, pH 7.5, 24 h
Summary of the method: as §1

LS174T [6] = test: Reduction in CA9 level in human LS 174T cells expressing shca9 and tetracyclin repressor under hypoxia condition at 60 uM after 48 hrs by Western blot analysis; format: functional, cell-based
Summary of the method: (§2)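 Stable LS-shca9/ctl cells kept without Tet for 4 days, then placed in normoxia (21% O2) or hypoxia (1% O2) for 48 h with or without 60 µM compound. Whole-cell SDS lysates (40 µg protein) run on 7.5% SDS-PAGE and immunoblotted with M75 anti-CA IX; Hsp90 as loading control; HRP secondary with ECL detection.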

Carbonic anhydrase 9 [7] = molecular target: T1, Carbonic anhydrase 9; settings: PS120, at 60 µM
LS174T [8] = test: Reduction in CA9 mRNA level in human LS 174T cells expressing shca9 and tetracyclin repressor under normoxia condition at 60 uM after 48 hrs by Western blot analysis; format: functional, cell-based
LS174T [9] = test: Reduction in CA9 protein level in human LS 174T cells expressing shca9 and tetracyclin repressor under normoxia condition at 60 uM after 48 hrs by Western blot analysis; format: functional, cell-based
Summary of the method: as §2

[10] = Antiproliferative activity against human LS 174T cells expressing shca9 under hypoxia condition at 60 uM after 3 days by cell counting technique relative to control; format: functional, LS174T
Summary of the method: (§3)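 LS174Tr colon carcinoma cells carrying Tet-inducible ca9 shRNA plus nontarget (ctl) or constitutive ca12 shRNA. Tet (1 µg/ml) added 4 days before assay for ca12-silenced cells. 6 x 10^4 cells seeded; 24 h later moved to hypoxia (1% O2) with or without inhibitor (DMSO control). Cells detached and Coulter-counted every 24 h for 3 days; proliferation index = daily count / count at 24 h post-seeding.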

LS174T [11] = test: Reduction in CA9 mRNA level in human LS 174T cells expressing shca9 and tetracyclin repressor under hypoxia condition at 60 uM after 48 hrs by Western blot analysis; format: functional, cell-based
[12] = Antiproliferative activity against ca9/ca12 double silenced human LS 174T cells under hypoxia assessed as decrease in cell proliferation at 60 uM after 3 days by cell counting technique relative to control; format: functional, LS174T; set-up: scale not given: the % may be the effect or the level left
Summary of the method: as §3

| Ki (Carbonic anhydrase 9 [1]) [nM] | Structure (SMILES) | Activity [2] | Activity [3] | Activity [4] | Activity [5] | further results |
| --- | --- | --- | --- | --- | --- | --- |
| 99.6 | CC(=O)OC[C@H]1O[C@@H](S(=O)(=O)Cc2nnn(-c3ccc(S(N)(=O)=O)cc3)c2I)[C@H](OC(C)=O)[C@@H](OC(C)=O)[C@@H]1O[C@H]1O[C@H](COC(C)=O)[C@@H](OC(C)=O)[C@H](OC(C)=O)[C@H]1OC(C)=O |  |  |  |  |  |
| 95 | CC(=O)OC[C@H]1O[C@@H](SCc2nnn(-c3ccc(S(N)(=O)=O)cc3)c2I)[C@H](OC(C)=O)[C@@H](OC(C)=O)[C@H]1OC(C)=O |  |  |  |  |  |
| 6.5 | NS(=O)(=O)c1ccc(-n2nnc(CS[C@@H]3O[C@H](CO)[C@@H](O)[C@H](O)[C@H]3O)c2I)cc1 | Non-toxic | Non-toxic | Non-toxic | Non-toxic |  |
|  | CC(=O)Nc1nnc(S(N)(=O)=O)s1 [ACETAZOLAMIDE] | Non-toxic | Toxic | Non-toxic | Non-toxic |  |
|  | CC(=O)OC[C@H]1O[C@@H](SCc2cn(-c3ccc(S(N)(=O)=O)cc3)nn2)[C@H](OC(C)=O)[C@@H](OC(C)=O)[C@@H]1OC(C)=O | Non-toxic |  | Non-toxic | Non-toxic |  |
|  | NS(=O)(=O)c1ccc(-n2cc(CS(=O)(=O)[C@@H]3O[C@H](CO)[C@@H](O)[C@H](O)[C@H]3O)nn2)cc1 | Non-toxic | Non-toxic | Non-toxic | Non-toxic |  |
| 71.2 | NS(=O)(=O)c1ccc(-n2cc(CS(=O)(=O)[C@@H]3O[C@H](CO)[C@@H](O[C@H]4O[C@H](CO)[C@@H](O)[C@H](O)[C@H]4O)[C@H](O)[C@H]3O)nn2)cc1 |  |  |  |  |  |
| 89 | NS(=O)(=O)c1ccc(-n2nnc(CS(=O)(=O)[C@@H]3O[C@H](CO)[C@H](O)[C@H](O)[C@H]3O)c2I)cc1 |  |  |  |  |  |
| 7.3 | NS(=O)(=O)c1ccc(-n2nnc(CS[C@@H]3O[C@H](CO)[C@H](O)[C@H](O)[C@H]3O)c2I)cc1 |  |  |  |  |  |
| 61.9 | CC(=O)OC[C@H]1O[C@@H](S(=O)(=O)Cc2cn(-c3ccc(S(N)(=O)=O)cc3)nn2)[C@H](OC(C)=O)[C@@H](OC(C)=O)[C@@H]1O[C@H]1O[C@H](COC(C)=O)[C@@H](OC(C)=O)[C@H](OC(C)=O)[C@H]1OC(C)=O |  |  |  |  |  |
| 61 | NS(=O)(=O)c1ccc(-n2nnc(CS(=O)(=O)[C@@H]3O[C@H](CO)[C@@H](O)[C@H](O)[C@H]3O)c2I)cc1 | Non-toxic | Toxic | Non-toxic | Non-toxic |  |
|  | CC(=O)OC[C@H]1O[C@@H](S(=O)(=O)Cc2cn(-c3ccc(S(N)(=O)=O)cc3)nn2)[C@H](OC(C)=O)[C@@H](OC(C)=O)[C@@H]1OC(C)=O | Non-toxic | Non-toxic | Non-toxic | Non-toxic |  |
| 68 | NS(=O)(=O)c1ccc(-n2nnc(CS(=O)(=O)[C@@H]3O[C@H](CO)[C@@H](O[C@H]4O[C@H](CO)[C@@H](O)[C@H](O)[C@H]4O)[C@H](O)[C@H]3O)c2I)cc1 |  |  |  |  |  |
|  | NS(=O)(=O)c1ccc(-n2cc(CS[C@@H]3O[C@H](CO)[C@@H](O)[C@H](O)[C@H]3O)nn2)cc1 | Non-toxic | Non-toxic | Non-toxic | Non-toxic |  |
| 6.2 | CC(=O)OC[C@H]1O[C@@H](SCc2nnn(-c3ccc(S(N)(=O)=O)cc3)c2I)[C@H](OC(C)=O)[C@@H](OC(C)=O)[C@@H]1OC(C)=O | Toxic | Toxic | Non-toxic | Non-toxic | Activity (LS174T [6]): Active; inhibition (Carbonic anhydrase 9 [7]): Active; Activity (LS174T [8]): Active; Activity (LS174T [9]): Active; Activity [10]: 60%; Activity (LS174T [11]): Active; Activity [12]: 16% |

| Structure (SMILES) | Ki (Carbonic anhydrase 9 [1]) [nM] | Activity [2] | Activity [3] | Activity [4] | Activity [5] | further results |
| --- | --- | --- | --- | --- | --- | --- |
| CC(=O)OC[C@H]1O[C@@H](SCc2nnn(-c3ccc(S(N)(=O)=O)cc3)c2C#CCO)[C@H](OC(C)=O)[C@@H](OC(C)=O)[C@H]1OC(C)=O | 91 |  |  |  |  |  |
| CC(=O)OC[C@H]1O[C@@H](S(=O)(=O)Cc2nnn(-c3ccc(S(N)(=O)=O)cc3)c2I)[C@H](OC(C)=O)[C@@H](OC(C)=O)[C@@H]1OC(C)=O | 71 | Toxic | Toxic | Non-toxic | Toxic |  |
| CC(=O)OC[C@H]1O[C@@H](S(=O)(=O)Cc2nnn(-c3ccc(S(N)(=O)=O)cc3)c2I)[C@H](OC(C)=O)[C@@H](OC(C)=O)[C@H]1OC(C)=O | 97 |  |  |  |  |  |

— ChEMBL document CHEMBL1833899, “Targeting hypoxic tumor cell viability with carbohydrate-based carbonic anhydrase IX and XII inhibitors” (J Med Chem, 2011)
